Where two headings read alike, the source gives them in different places. Marks after values point to notes of the source that are not given here.
Experiments:
[1] = format: in vivo, human
Outline: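 Six healthy men were dosed fasted, orally, once at 200 mg of 14C-labelled test compound (1.8 MBq) in water with 8% hydroxypropyl-β-cyclodextrin. Blood was drawn predose and from 15 min to 72 h, kept on ice, and spun at 1500g for 10 min at 4 °C within 30 min. Plasma radioactivity was read by liquid scintillation and parent by LC-MS/MS. Parameters were noncompartmental, with values below LLOQ set to zero.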

[2] = format: in vivo, human; remark: listed apart in the source
Outline: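 Healthy men (n = 6) got one fasted oral 200 mg dose of 14C-labelled test compound (1.8 MBq) in water with 8% hydroxypropyl-β-cyclodextrin. Urine and feces were collected for 8 days. Expired air was sampled predose to 72 h and trapped in 1 N hyamine hydroxide with phenolphthalein. Urine and feces were homogenized, and radioactivity was read by liquid scintillation. Urinary parent was measured by LC-MS/MS. CL_R = Ae/AUC over the largest common quantifiable interval.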

[3] = Metabolic profiling of 14C-amenamevir in plasma, urine and feces; format: in vivo, human; settings: single oral 200 mg
Outline: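 After one fasted oral 200 mg dose of 14C-labelled test compound in 8% hydroxypropyl-β-cyclodextrin, healthy men gave plasma predose and at 0.5, 1, 2, 4, 6, 8, 10 and 12 h. Urine and fecal homogenates (stored at −70 °C) were also collected. Radiochromatograms were run by HPLC for all matrices. Urine and fecal metabolites were identified by LC-MS/MS.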

[4] = Safety and tolerability of single-dose amenamevir in healthy volunteers; format: in vivo, human; settings: single 200 mg dose; for subjects with treatment‐emergent AEs: 6 subjects dosed
Outline: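 Six healthy men aged 18–65 years received one fasted oral 200 mg dose and were monitored from screening through admission, discharge and a post-study visit. Adverse events were collected from spontaneous reports and non-leading questioning, coded with MedDRA v10.0, and graded for severity and treatment relation. Checks covered blood pressure, heart rate, ECG, physical examination, chemistry, hematology, urinalysis, serology and drug/alcohol screens.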

[5] = 300‐mg dose (capsule); mean ± SD; study 15L‐CL‐001; cited from earlier work
[6] = 300‐mg dose (capsule); mean ± SD; study 15L‐CL‐002; cited from earlier work
[7] = single 300‐mg (capsule) dose, day 1 of administration; study 15L‐CL‐003; cited from earlier work
cytochrome P450 (CYP) 3A = settings: cited from earlier work
VZV = settings: preclinical studies; cited from earlier work
[8] = healthy volunteers, cited from earlier work
[9] = subjects with moderate hepatic impairment; cited from earlier work
[10] = subjects with severe renal impairment; cited from earlier work
[11] = ^14C‐radioactivity in plasma, single oral 200 mg, n = 6, mean ± SD
[12] = ^14C‐radioactivity in whole blood, single oral 200 mg, n = 6, mean ± SD
[13] = ^14C‐radioactivity, single oral 200 mg
[14] = single oral 200 mg, n = 5, mean ± SD, 8 days of sampling

For `Cc1cccc(C)c1N(CC(=O)Nc1ccc(-c2ncon2)cc1)C(=O)C1CCS(=O)(=O)CC1` [Amenamevir], the AUCinf [1, 11] was 10,997 ± 2530 ng · h/mL, the AUClast [1, 11] was 10,076 ± 2912 ng · h/mL and the Cmax [1, 11] was 1041 ± 324 ng/mL. For the same molecule, the t½ [1, 11] was 8.03 ± 0.81 h, the tmax ([1]; ^14C‐radioactivity in plasma, single oral 200 mg, n = 6, median (range)) was 1.00 (1.00–3.02) hours and the AUCinf [1, 12] was 10,425 ± 2265 ng · h/mL. It also gave an AUClast [1, 12] of 8530 ± 2263 ng·h/mL, a Cmax [1, 12] of 919 ± 284 ng/mL and a t½ [1, 12] of 9.19 ± 2.13 h. The tmax ([1]; ^14C‐radioactivity in whole blood, single oral 200 mg, n = 6, median (range)) was 1.00 (1.00–2.00) hours, the “Whole blood:plasma ratio of AUCinf” value [1, 13] was 0.951 and the “Whole blood:plasma ratio of AUClast” value [1, 13] was 0.852. The “Whole blood:plasma ratio of Cmax” value [1, 13] was 0.885, the AUC(0-inf) ([1]; human, plasma, po, 200 mg) was 8820 ± 2510 ng·h/mL and the AUC(0-t) ([1]; human, plasma, po, 200 mg) was 8690 ± 2490 ng·h/mL. For the same molecule, the Cmax ([1]; human, plasma, po, 200 mg) was 1020 ± 404 ng/mL, the half-life ([1]; human, plasma, po, 200 mg) was 7.65 ± 0.49 h and the tmax ([1]; human, plasma, po, 200 mg) was 1.5 h. For the same molecule, the CL renal ([2]; human, urine and plasma, po, 200 mg) was 40.7 mL/min, the “dose eliminated by 168 hours after the dose” value ([2]; single oral 200 mg) was over 95% and the “Ae expired air (cumulative recovery of ^14C‐radioactivity)” value ([2]; single oral 200 mg, N = 6, listed as 14C‐amenamevir) was 0%. For the same molecule, the “Ae urine (cumulative recovery of ^14C‐radioactivity)” value ([2]; single oral 200 mg, N = 6, mean ± SD, 8 days of sampling) was 20.6 ± 4.0%, the “Ae feces (cumulative recovery of ^14C‐radioactivity)” value [2, 14] was 74.6 ± 3.0 ^a % and the “Ae total (cumulative recovery of ^14C‐radioactivity)” value [2, 14] was 95.3%. The “Ae total (cumulative recovery of ^14C‐radioactivity)” value ([2]; single oral 200 mg, n = 5, mean ± SD, 8 days of sampling, listed as 14C‐amenamevir) was 95.3 ± 1.8 ^a %, the “Cumulative Aelast (amenamevir excreted into urine)” value ([2]; unchanged amenamevir in urine by LC‐MS/MS, single oral 200 mg, N = 6, mean ± SD) was 20.9 ± 5.5 mg and the “share of the administered dose in feces” value ([3]; feces 0 to 72 hours after the dose) was under 0.1%. For the same molecule, the “share of the total radioactivity in plasma” value ([3]; plasma samples 0.5 to 12 hours after the dose) was 80%, the “share of the total radioactivity excreted in urine” value ([3]; urine 0–48 hours after the dose) was “approximately 55%” and the “clinical laboratory evaluations, vital signs, electrocardiogram recordings” value [4] was “No clinically important abnormalities”. The “deaths, serious AEs, or AEs resulting in discontinuation” value [4] was “No deaths, serious AEs, or AEs resulting in discontinuation were reported”, the “subjects with treatment‐emergent AEs” value [4] was 3 and the “subjects with treatment‐emergent AEs” value ([4]; listed as amenamevir) was “Three”. For the same molecule, the “severity of AEs” value ([4]; all 3 AEs) was “mild”, the safety and tolerability ([4]; healthy male subjects, n = 6) was “safe and well tolerated” and the “half‐life” value [5] was 6.88 ± 0.56 h. For the same molecule, the “peak concentration of drug in blood plasma” value [5] was 1040 ± 264 ng/mL, the “half‐life” value [6] was 7.85 ± 1.62 h and the “peak concentration of drug in blood plasma” value [6] was 1093 ± 201 ng/mL. The “drug excreted in the urine” value [7] was 11.07%, the renal clearance [7] was 2.45 L/h and the “relation to CYP3A” value (cytochrome P450 (CYP) 3A) was “both a substrate and inducer”. The “activity against VZV compared with acyclovir and valacyclovir” value (VZV) was “more potent than acyclovir and valacyclovir”, the “dose proportionality of pharmacokinetics” value [8] was “less than dose proportional” and the safety and tolerability ([8]; single doses of 5 to 2400 mg or 300 to 600 mg/day for 7 days) was “safe and well tolerated”. For the same molecule, the “pharmacokinetic profile in moderate hepatic impairment” value [9] was “not significantly altered” and the “renal clearance in severe renal impairment” value [10] was “reduced renal clearance”.

Source: publication PMC6619336 (Clinical Pharmacology in Drug Development, 2018)
